# pIC50: −log10 of the molar value.
# Tested on: Plasmodium falciparum
# Test: Antiplasmodial activity against chloroquine-resistant Plasmodium falciparum W2 infected in human erythrocytes after 48 hrs by FACS analysis
# Type: functional, organism-based
# Details: W2, 48 h
# Summary of the method: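 Ring-stage W2-infected human RBCs at ~1% parasitemia, sorbitol (5%) synchronized; 48 h at 37 °C with compounds in RPMI-1640, 25 mM HEPES pH 7.4, 10% heat-inactivated human serum (or 0.5% Albumax/2% human serum), 100 hypoxanthine, 3% O2/5% CO2/91% N2. Cells fixed in 2% HCHO, stained with 1 nM YOYO-1 (NH4Cl/Triton X-100), flow cytometry at ex 488/em 520 nm; IC50 by curve fitting.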
row,SMILES,pIC50
1,c1cnc(SCCOc2ccc3c(c2)CCC3)nc1,< 4.30
2,Cc1ccc(NC(=O)CSc2nc(O)cc(NS(=O)(=O)c3ccccc3)n2)cc1,< 4.30
3,CCn1c(SCc2nc(-c3cccs3)no2)nnc1-c1c[nH]c2ccccc12,4.55
4,CSCCC(N)c1nc(C(=O)CC(Cc2c[nH]c3ccccc23)C(N)=O)cs1 (stereo not drawn),< 4.30
5,NC(=O)C(CC(=O)c1csc(C2CCCNC2)n1)Cc1c[nH]c2ccccc12 (stereo not drawn),< 4.30
6,Cc1ccc(C)n1CCSc1nc(N)cc(N)n1,< 4.30
7,Cc1ccc2[nH]c3nc(SCC(=O)Nc4sc5c(c4C#N)CCCC5)nnc3c2c1,< 4.30
8,COc1ccc2[nH]c3nc(SCC(=O)Nc4nc(C(C)(C)C)cs4)nnc3c2c1,4.57
9,O=C(Cc1ccc2c(c1)CCC2)NCCc1ccco1,< 4.30
10,c1ccn2cc(CSc3nnc(C4CC4)o3)nc2c1,< 4.30
11,CCCNc1nnc(SCc2cscn2)s1,< 4.30
12,COc1ccc(-c2noc(CSc3nnc(-c4c[nH]c5ccccc45)n3C)n2)cc1OC,4.92
13,Cc1nc2ccccc2nc1CSCc1ccco1,< 4.30
14,COc1ccc(SCCc2ccc(C)nc2)cc1,< 4.30
15,O=C(CSc1nnc(-c2c[nH]c3ccccc23)o1)c1ccc2c(c1)OCCO2,< 4.30
16,CCSc1nnc(NC(=O)CS(=O)(=O)c2c[nH]c3ccccc23)s1,< 4.30
17,COc1ccc(NC(=O)CCCn2c(=S)[nH]c3ccccc3c2=O)cc1OC,< 4.30
18,Cc1ccc(CNC(=O)CCn2c(=S)[nH]c3cc4c(cc3c2=O)OCO4)o1,< 4.30
19,O=C(NCc1ccoc1)C1CCC(Cn2c(=S)[nH]c3ccccc3c2=O)CC1 (stereo not drawn),< 4.30
20,O=C(NCc1cccnc1)C1CCC(Cn2c(=S)[nH]c3ccccc3c2=O)CC1 (stereo not drawn),5.71
21,Cn1c(SCc2nc(-c3ccc(Cl)cc3)no2)nnc1-c1c[nH]c2ccccc12,< 4.30
22,Cc1ccccc1OCCSc1nnc(-c2c[nH]c3ccccc23)n1C,5.17
23,Cn1c(SCc2nc(-c3cccs3)no2)nnc1-c1c[nH]c2ccccc12,4.53
